Source: ChEMBL document CHEMBL1122773 (1984)
Values after ≈ are worked out from the molar mass of the structure shown.

Tests used:
Assay type in all cases: functional
Mus musculus [1] = test: In vivo antibacterial activity against Plasmodium berghei infected mice (Mus musculus) after subcutaneous administration
Mus musculus [2] = test: In vivo antibacterial activity against Streptococcus pyogenes(UC 152) infected mice after oral administration
In short: (§1)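 Fresh drug solutions were given subcutaneously (0.2 mL) or by oral intubation (0.5 mL), per line. Dosing was immediately after infection, then daily for 4 consecutive days, with 3 further days of observation. CD50 was calculated by Spearman-Karber.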

Mus musculus [3] = test: In vivo antibacterial activity against Klebsiella pneumoniae (UC 58) infected mice after sc administration; in short: as §1
Mus musculus [4] = test: In vivo antibacterial activity against Bacteroides fragilis (UC no 6428) infected mice after sc administration
Mus musculus [5] = test: (§2) In vivo antibacterial activity against Escherichia coli(UC 311) infected mice after oral administration; in short: as §1
Mus musculus [6] = test: (§3) In vivo antibacterial activity against Pasteurella multocida(UC 264) infected mice after oral administration; in short: as §1
Mus musculus [7] = test: In vivo antibacterial activity against Escherichia coli (UC no 311) infected mice after sc administration; in short: as §1
Mus musculus [8] = test: In vivo antibacterial activity against Streptococcus pneumoniae I(UC 41) infected mice after oral administration; in short: as §1
Mus musculus [9] = test: In vivo antibacterial activity against Streptococcus pneumoniae […](UC 3213) infected mice after sc administration; in short: as §1
Mus musculus [10] = test: In vivo antibacterial activity against Staphylococcus aureus (UC no 76) infected mice after sc administration; in short: as §1
Mus musculus [11] = test: In vivo antibacterial activity against Staphylococcus aureus(UC 76) infected mice after oral administration; in short: as §1
Clostridium novyi = test: In vitro antibacterial activity against the anaerobic Clostridium novyi B(Strain UC no.6329)
In short: (§4)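 Agar dilution with serial twofold drug dilutions in Schaedler broth mixed into molten Wilkens-Chalgren agar. Strains grown 48 h on Schaedler agar, suspended to 0.5 McFarland, and 0.001 mL spotted by replicator. All steps done anaerobically. Incubation 48 h at 37 °C. MIC is the least drug inhibiting growth; a faint film or fewer than three colonies scored negative.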

Escherichia coli [12] = test: In vivo antibacterial activity against Escherichia coli(UC no 311) infected mice after sc administration; in short: as §1
[13] = system: Prevotella melaninogenica; test: In vitro antibacterial activity against the anaerobic Bacteroides melaninogenicus (Strain UC no.6326); in short: as §4
Bacteroides fragilis [14] = test: In vitro antibacterial activity against the anaerobic Bacteroides fragilis (Strain UC no.6862); in short: as §4
[15] = system: Parabacteroides distasonis; test: In vitro antibacterial activity against the anaerobic Bacteroides distasonis (Strain UC no.6518)
[16] = system: Peptostreptococcus anaerobius; test: In vitro antibacterial activity against the anaerobic Peptostreptococcus anaerobius(Strain UC no.6321); in short: as §4
[17] = system: Paraclostridium bifermentans; test: In vitro antibacterial activity against the anaerobic Clostridium bifermentans (Strain UC no.6507); in short: as §4
Clostridium perfringens [18] = test: In vitro antibacterial activity against the anaerobic Clostridium perfringens (Strain UC no.6509)
Staphylococcus aureus [19] = test: In vivo antibacterial activity against Staphylococcus aureus (UC no 76) infected mice after sc administration (value in parenthesis is 95% confidence interval); in short: as §1
Fusobacterium nucleatum [20] = test: In vitro antibacterial activity against the anaerobic Fusobacterium nucleatum (Strain UC no.6324); in short: as §4
Pasteurella multocida [21] = test: In vitro antibacterial activity against the aerobic Pasteurella multocida (Strain UC no.264)
In short: (§5)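 Broth microdilution in brain/heart infusion broth with twofold drug dilutions. Inoculum was a standardized suspension giving 10⁵ viable cells/mL final. Plates were incubated 20 h at 37 °C. MIC (mcg/mL) = lowest concentration with no visible growth.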

Clostridioides difficile [22] = test: In vitro antibacterial activity against the anaerobic Clostridium difficile (Strain UC no.6858); in short: as §4
Staphylococcus aureus [23] = test: In vitro antibacterial activity against the aerobic Staphylococcus aureus (Strain UC no.6685); in short: as §5
Clostridioides difficile [24] = test: In vitro antibacterial activity against the anaerobic Clostridium difficile (Strain UC no.6860); in short: as §4
Bacteroides fragilis [25] = test: In vivo antibacterial activity against Bacteroides fragilis(UC no 6428) infected mice after sc administration
Staphylococcus aureus [26] = test: In vitro antibacterial activity against the aerobic Staphylococcus aureus (Strain UC no.6690); in short: as §5
[27] = system: Fusobacterium necrophorum; test: In vitro antibacterial activity against the anaerobic Fusobacterium necrophorum (Strain UC no.6568); in short: as §4
Clostridium perfringens [28] = test: In vitro antibacterial activity against the anaerobic Clostridium perfringens (Strain UC no.247)
Fusobacterium nucleatum [29] = test: In vitro antibacterial activity against the anaerobic Fusobacterium nucleatum (Strain UC no.6516); in short: as §4
Escherichia coli [30] = test: as §2; in short: as §1
Streptococcus pyogenes [31] = test: In vivo antibacterial activity against Streptococcus pyogenes(UC 152) infected mice after oral administration (value in parenthesis is 95% confidence interval); in short: as §1
Clostridium tertium = test: In vitro antibacterial activity against the anaerobic Clostridium tertium(Strain UC no.6508); in short: as §4
Streptococcus pneumoniae [32] = test: In vivo antibacterial activity against Streptococcus pneumoniae I(UC 41) infected mice after oral administration (value in parenthesis is 95% confidence interval); in short: as §1
Pasteurella multocida [33] = test: as §3; in short: as §1
Bacteroides fragilis [34] = test: In vitro antibacterial activity against the anaerobic Bacteroides fragilis (Strain UC no.6513); in short: as §4
Actinomyces naeslundii = test: In vitro antibacterial activity against the anaerobic Actinomyces naeslundii (Strain UC no.5920)
Clostridium botulinum = test: In vitro antibacterial activity against the anaerobic Clostridium botulinum A(Strain UC no.6506)
Staphylococcus aureus [35] = test: In vitro antibacterial activity against the aerobic Staphylococcus aureus (Strain UC no.6687); in short: as §5
Streptococcus pneumoniae [36] = test: In vivo antibacterial activity against Streptococcus pneumoniae III(UC 3213) infected mice after oral administration (value in parenthesis is 95% confidence interval); in short: as §1
[37] = system: Staphylococcus epidermidis; test: In vitro antibacterial activity against the aerobic Staphylococcus epidermidis (Strain UC no.3389); in short: as §5
Plasmodium berghei = test: In vivo activity against Plasmodium berghei in mice (Mus musculus) after subcutaneous dose (95% confidence interval)
Cutibacterium acnes = test: In vitro antibacterial activity against the anaerobic Propionibacterium acnes(Strain UC no.6564); in short: as §4
Streptococcus pneumoniae [38] = test: In vivo antibacterial activity against Streptococcus pneumoniae I (UC no 41) infected mice after sc administration (value in parenthesis is 95% confidence interval); in short: as §1
[39] = system: Paeniclostridium sordellii; test: In vitro antibacterial activity against the anaerobic Clostridium sordellii (Strain UC no.6505); settings: Paraclostridium sordellii; in short: as §4
Fusobacterium varium = test: In vitro antibacterial activity against the anaerobic Fusobacterium varium(Strain UC no.6052); in short: as §4
[40] = system: Bacteroides thetaiotaomicron; test: In vitro antibacterial activity against the anaerobic Bacteroides thetaiotaomicron (Strain UC no.6512); in short: as §4
Bacteroides fragilis [41] = test: In vitro antibacterial activity against the anaerobic Bacteroides fragilis (Strain UC no.6428)
Klebsiella pneumoniae = test: In vivo antibacterial activity against Klebsiella pneumoniae(UC no 58) infected mice after sc administration; in short: as §1
Finegoldia magna = test: In vitro antibacterial activity against the anaerobic Peptococcus magnus(Strain UC no.6258); in short: as §4
Streptococcus pyogenes [42] = test: In vivo antibacterial activity against Streptococcus pyogenes (UC no 152) infected mice after sc administration (value in parenthesis is 95% confidence interval); in short: as §1

CCC[C@@H]1C[C@@H](C(=O)N[C@@H]([C@H]2O[C@H](SC)[C@H](O)[C@@H](O)[C@H]2O)[C@H](C)Cl)N(C)C1 [CLINDAMYCIN]
CD50 (Mus musculus [1]): 53 mg/kg | CD50 (Mus musculus [2]): 12.3 mg/kg | CD50 (Mus musculus [3]): >320 mg/kg | CD50 (Mus musculus [4]): 14.4 mg/kg | CD50 (Mus musculus [5]): >400 mg/kg | CD50 (Mus musculus [6]): >400 mg/kg | CD50 (Mus musculus [7]): >160 mg/kg | CD50 (Mus musculus [8]): 45.5 mg/kg | CD50 (Mus musculus [9]): 20 mg/kg | CD50 (Mus musculus [10]): 5.7 mg/kg | CD50 (Mus musculus [11]): 12.3 mg/kg

CC[C@@H]1CCN[C@H](C(=O)N[C@@H]([C@H]2O[C@H](SC)[C@H](O)[C@@H](O)[C@H]2O)[C@H](C)Cl)C1 [PIRLIMYCIN]
MIC (Clostridium novyi): 0.12 µg/mL (≈ 0.292 µM) | CD50 (Escherichia coli [12]): >160 mg/kg | MIC [13]: 0.06 µg/mL (≈ 0.146 µM) | MIC (Bacteroides fragilis [14]): 15.6 µg/mL (≈ 38 µM) | MIC [15]: < 0.03 µg/mL | MIC [16]: 0.12 µg/mL (≈ 0.292 µM) | MIC [17]: 0.06 µg/mL (≈ 0.146 µM) | MIC (Clostridium perfringens [18]): 0.12 µg/mL (≈ 0.292 µM) | CD50 (Staphylococcus aureus [19]): 0.4 mg/kg | MIC (Fusobacterium nucleatum [20]): 0.06 µg/mL (≈ 0.146 µM) | MIC (Pasteurella multocida [21]): 62.5 µg/mL (≈ 152 µM) | MIC (Clostridioides difficile [22]): 3.9 µg/mL (≈ 9.49 µM) | MIC (Staphylococcus aureus [23]): > 25 µg/mL | MIC (Clostridioides difficile [24]): 500 µg/mL (≈ 1220 µM) | CD50 (Bacteroides fragilis [25]): <6.25 mg/kg | MIC (Staphylococcus aureus [26]): 0.2 µg/mL (≈ 0.487 µM) | MIC [27]: 0.06 µg/mL (≈ 0.146 µM) | MIC (Clostridium perfringens [28]): 0.12 µg/mL (≈ 0.292 µM) | MIC (Fusobacterium nucleatum [29]): 0.12 µg/mL (≈ 0.292 µM) | CD50 (Escherichia coli [30]): >400 mg/kg | CD50 (Streptococcus pyogenes [31]): 2.9 mg/kg | MIC (Clostridium tertium): 7.8 µg/mL (≈ 19 µM) | CD50 (Streptococcus pneumoniae [32]): 20.3 mg/kg | CD50 (Pasteurella multocida [33]): 400 mg/kg | MIC (Bacteroides fragilis [34]): 0.12 µg/mL (≈ 0.292 µM) | MIC (Actinomyces naeslundii): 0.25 µg/mL (≈ 0.608 µM) | MIC (Clostridium botulinum): < 0.03 µg/mL | MIC (Staphylococcus aureus [35]): 0.2 µg/mL (≈ 0.487 µM) | CD50 (Streptococcus pneumoniae [36]): 17.7 mg/kg | MIC [37]: 0.2 µg/mL (≈ 0.487 µM) | CD50 (Plasmodium berghei): 16 mg/kg | MIC (Cutibacterium acnes): 0.12 µg/mL (≈ 0.292 µM) | CD50 (Streptococcus pneumoniae [38]): 1.7 mg/kg | MIC [39]: 0.5 µg/mL (≈ 1.22 µM) | MIC (Fusobacterium varium): 3.9 µg/mL (≈ 9.49 µM) | MIC [40]: 0.5 µg/mL (≈ 1.22 µM) | MIC (Bacteroides fragilis [41]): 0.25 µg/mL (≈ 0.608 µM) | CD50 (Klebsiella pneumoniae): >320 mg/kg | MIC (Finegoldia magna): 0.06 µg/mL (≈ 0.146 µM) | CD50 (Streptococcus pyogenes [42]): 0.25 mg/kg
